Screening data deposited in PubChem by The Scripps Research Institute Molecular Screening Center.
NPY Y1 blocker: NPY-Y1 receptor antagonists, primary screen, cell-based. Neuropeptide Y receptor type 1 (Homo sapiens), P25929. HEK293-CNG Y1 cells, membrane potential fluorescence; NPY at EC95, then isoproterenol. inhibition, % at 3.6 µM. hit rate 1% among 200,000. AID 1040, 2008;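 active = inhibition above the campaign mean inhibition of all tested compounds plus 3 SD, cut at about 20% in these data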;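 also: 0% = DMSO wells given NPY plus isoproterenol and 100% = isoproterenol alone without NPY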
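Material: HEK293 cells with Y1 receptor plus CNG channel; times: compound incubation 1 h at room temperature, readout 45 min post-stimulation; signal: fluorescence, membrane potential probe; read-out basis: fluorescence ratio normalized to % inhibition between controls; benchmarks: full-block control isoproterenol-only wells, zero-block control NPY plus isoproterenol wells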
NPY Y2 blocker: NPY-Y2 receptor antagonists, primary screen, cell-based | AID 793, 2007 | hit rate 0.99% among 140,000 | NPY-Y2 expressing cells, antagonist mode | inhibition, % at 2.7 µM | Neuropeptide Y receptor type 2 (Homo sapiens), P49146; in the data active = inhibition above about 17%;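 also: 0% = vehicle with agonist challenge and 100% = reference antagonist with challenge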
Target sequence (P49146 whole entry, looked up): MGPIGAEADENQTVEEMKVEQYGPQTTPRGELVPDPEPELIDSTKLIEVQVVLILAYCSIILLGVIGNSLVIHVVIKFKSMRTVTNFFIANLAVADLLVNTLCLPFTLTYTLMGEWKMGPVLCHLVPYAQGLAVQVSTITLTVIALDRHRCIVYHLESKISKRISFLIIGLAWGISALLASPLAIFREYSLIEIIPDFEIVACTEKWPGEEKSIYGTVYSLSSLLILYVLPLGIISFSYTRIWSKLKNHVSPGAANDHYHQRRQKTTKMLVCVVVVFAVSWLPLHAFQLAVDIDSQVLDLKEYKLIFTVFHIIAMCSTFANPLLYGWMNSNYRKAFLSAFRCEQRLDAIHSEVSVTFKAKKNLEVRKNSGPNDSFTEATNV
NPY-Y1 PAM-ag: NPY-Y1 receptor potentiators or agonists, primary screen, cell-based; Neuropeptide Y receptor type 1 (Homo sapiens), P25929; NPY-Y1 expressing cells, potentiator/agonist activation; activation, % at 3.6 µM; hit rate 0.37% among 220,000; in the data active = activation above about 33%, passing the limit was not always enough;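 also: cells stimulated with NPY at EC10 then isoproterenol at EC100; 0% = low agonist plus stimulus and 100% = saturating agonist plus stimulus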
NPY2 pot ag: NPY-Y2 potentiators or agonists, primary screen, cell-based; Neuropeptide Y receptor type 2 (Homo sapiens), P49146; cells expressing NPY-Y2, potentiator/agonist read-out; activation, % at 3.6 µM; hit rate 0.45% among 220,000; AID 1359, 2008; in the data active = activation above about 27%;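 also: cells stimulated with NPY near EC25 plus isoproterenol at EC100; 0% = vehicle plus submaximal agonist and 100% = vehicle plus saturating agonist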
NPY1 antag ctr: NPY-Y1 receptor antagonists, selectivity check, counter-screen for NPY-Y2 antagonist project, cell-based | inhibition, % at 3.6 µM | shares compounds with NPY Y2 blocker | cell-based NPY-Y1 antagonism counterscreen | hit rate 19% among 710; in the data active = inhibition above about 20%;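 also: cells challenged with NPY then isoproterenol with cAMP sensed through a CNG channel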
NPY2 antag conf: NPY-Y2 receptor antagonists, retest of hits, confirmation, HEK293-CNG cells, membrane potential fluorescence, triplicate | shares compounds with NPY Y2 blocker | HEK293 NPY-Y2 CNG channel | inhibition, % at 2.8 µM | hit rate 32% among 710 | AID 1257, 2008;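 active = mean inhibition of triplicate wells above the hit cutoff set in the primary screen, cut at about 17% in these data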;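 also: 0% = DMSO with NPY challenge and 100% = BIIE0246 high control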
Numbers without * were called inactive; . = not tested or not shown. Most compounds without a hit are left out; they make up all but 1.8% or so of the library.

SMILES	NPY Y1 blocker	NPY Y2 blocker	NPY-Y1 PAM-ag	NPY2 pot ag	NPY1 antag ctr	NPY2 antag conf
Cc1cc(C(=O)CSc2nnc(-c3cccs3)o2)c(C)n1-c1ccccc1	0	20*	-9	2	16	12
S=C(NCCc1ccccc1)N/N=C/c1cccc(Cl)c1Cl	18	26*	-66	-10	31*	50*
CCCCNC(=O)c1onc(CSc2cccc(C)c2)c1C(=O)O	20	21*	-43	-32	18	12
COc1ccc(-c2csc(N(CCCN3CCOCC3)C(=O)c3ccco3)n2)cc1	16	18*	-40	-8	12	13
CCNC(=O)NC(=O)C(C)OC(=O)CNS(=O)(=O)c1c(Cl)cc(Br)cc1Cl (stereo not given)	-5	.	1	-3	.	.
Cc1cccc(-n2c(CNC(=O)c3ccc(S(=O)(=O)N(C)C)cc3)nnc2SCC(=O)Nc2ccc(F)cc2)c1	-1	0	8	-9	.	.
Cc1ccc(N=C(NOC(=O)c2ccccc2)c2nonc2N)c(C)c1	9	25*	-2	-23	7	4
Cc1c(Nc2ccc(C=O)cc2)c(=O)n(-c2ccccc2)n1C	6	.	-2	1	.	.
NC(=O)CN(c1ccc(Cl)cc1)S(=O)(=O)c1ccccc1	3	3	-21	-4	.	.
Cc1cc(/C=C2\NC(=O)N(Cc3ccc(Cl)cc3)C2=O)c(C)n1C	-3	-2	-6	-6	.	.
CCC(=O)Nc1nonc1-c1nc2ccccc2n1Cc1cccc2ccccc12	19	18*	-108	-57	26*	41*
CCCn1c(=N)n(CC(O)c2ccc(C)cc2)c2ccccc21 (stereo not given)	.	.	-12	-29	.	.
CCn1c(=N)n(CC(=O)C23CC4CC(CC(C4)C2)C3)c2ccccc21	9	27*	-1	5	21*	32*
Cc1ccc(S(=O)(=O)NC(=O)CSc2nc3ccccc3s2)cc1	13	20*	-21	-25	12	14
COc1ccccc1C(=O)N/C(=N/c1nc(C)cc(C)n1)Nc1ccccc1	.	.	-20	-12	.	.
CCCC(c1nnnn1C(C)(C)CC)N1CCN(C2CCCC2)CC1 (stereo not given)	19	25*	-21	-23	15	8
CCSc1nc(-c2cccs2)nc2ccccc12	1	.	-26	-21	.	.
c1ccc(-c2oc3ncnc(NCCCN4CCOCC4)c3c2-c2ccccc2)cc1	11	18*	8	-8	17	17
O=C(/C=C/c1ccc(Br)cc1)N1CCN(c2cccc(C(F)(F)F)c2)CC1	7	19*	-9	-12	24*	25*
Cc1[nH]c2c([N+](=O)[O-])cccc2c1C	.	.	2	-24	.	.
CCC(C)(C)n1nnnc1C(c1ccncc1)N1CCN(c2cccc(OC)c2)CC1 (stereo not given)	13	4	-14	-3	.	.
Oc1cccc(-c2nc3ccc4ccccc4c3c3c2CCC3)c1	16	30*	-30	-36	10	32*
Fc1ccc(Cn2nnnc2CN2CCN(C3CCCCC3)CC2)cc1	18	20*	-21	-15	12	11
CCCOC(=O)COC(=O)c1ccccc1NC(=O)c1ccccc1	15	23*	-70	-11	16	9
CN1CC(=O)N2[C@H](c3ccc4c(c3)OCO4)c3[nH]c4ccccc4c3C[C@@H]2C1=O	-4	.	20	4	.	.
CCC(C)(C(=O)NC1CCCCC1)N(Cc1ccco1)C(=O)c1ccccn1 (stereo not given)	14	17*	-20	-19	12	9
Cc1ccc(-c2nn3c(C)nnc3s2)cc1NC(=O)c1ccc(-c2ccc(Cl)cc2Cl)o1	4	19*	-14	-10	22*	24*
O=C(O)C1=C[C@@H](C2CCCCC2)C[C@@H](OCCCCO)O1	-3	.	2	-28	.	.
COc1ccc(/C=N/Nc2nc(N3CCCC3)nc(N3CCCC3)n2)cc1	8	-2	-5	-4	.	.
COc1ccc2nccc(C(N)=O)c2c1	.	.	16	3	.	.
